Source: PubChem BioAssay (several laboratories)
SR-BI DiI-HDL act = activators of SR-BI mediated HDL lipid uptake | CHO ldlA[mSR-BI] cells, DiI-HDL uptake fluorescence, 3 h; 100 = double the neutral-control signal | activation, % at 12.5 µM | 320,000 tested, 0.096% active | AID 504775;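 active = mean replicate activation of at least 60% and every replicate at or above 60%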;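 also: 0% = median plate neutral-control signal and 100% = twice that signal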
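Assay system: LDL receptor-deficient CHO ldlA cells overexpressing murine SR-BI / Medium: BSA-supplemented, HEPES-buffered Ham's F12, pH 7.4 / Probe or stimulus: DiI-labelled HDL at 10 µg/mL final / Timing: compound with DiI-HDL co-incubation, 3 h at 37 °C / Technique: bottom-read cell fluorescence after medium removal, ex 550/em 595 nm / Measure: HDL uptake via cellular fluorescence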
ARNT-TACC3 inh = disruptors of human ARNT/TACC3 interaction | Q9Y6A5 | AlphaScreen His-ARNT PAS-B/GST-TACC3 binding, luminescence; TACC3 fragment carries E629A point mutation | inhibition, % at 9.99 µM | 390,000 tested, 0.66% active;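 active = mean inhibition of replicates at least 50% and at least half of replicates each reaching 50%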;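 also: 0% = complete ARNT plus TACC3 wells and 100% = ARNT alone without TACC3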
NSD2 inh = blocks human histone methyltransferase NSD2 | O96028 | NSD2 peptide methylation, AlphaScreen, 120 min | inhibition, % at 12.5 µM | 310,000 tested, 0.54% active; in the data active = inhibition above about 50%
sPLA2-III inh = Blocks human group III sPLA2 activity | QFRET BODIPY PC-A2 liposome hydrolysis, fluorescence | inhibition, % at 12.2 µM | 370,000 tested, 0.56% active;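 active = inhibition above mean plus 3 SD of compounds lying within the high and low control bounds, cut at about 19% in these data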;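 also: 0% = median of test compound wells and 100% = no enzyme DMSO wells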
SR-BI HDL uptake = mouse SR-BI HDL lipid transfer inhibition | Q61009 | ldlA[mSR-BI] CHO cells, DiI-HDL uptake fluorescence, 3 h | inhibition, % at 12.5 µM | 320,000 tested, 0.96% active | AID 488896;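 active = mean replicate inhibition of at least 70% and a set share of replicates each scoring 70 or more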;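 also: 0% = median of neutral control wells and 100% = median of positive control wells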
Target sequence (Q61009 whole entry, looked up): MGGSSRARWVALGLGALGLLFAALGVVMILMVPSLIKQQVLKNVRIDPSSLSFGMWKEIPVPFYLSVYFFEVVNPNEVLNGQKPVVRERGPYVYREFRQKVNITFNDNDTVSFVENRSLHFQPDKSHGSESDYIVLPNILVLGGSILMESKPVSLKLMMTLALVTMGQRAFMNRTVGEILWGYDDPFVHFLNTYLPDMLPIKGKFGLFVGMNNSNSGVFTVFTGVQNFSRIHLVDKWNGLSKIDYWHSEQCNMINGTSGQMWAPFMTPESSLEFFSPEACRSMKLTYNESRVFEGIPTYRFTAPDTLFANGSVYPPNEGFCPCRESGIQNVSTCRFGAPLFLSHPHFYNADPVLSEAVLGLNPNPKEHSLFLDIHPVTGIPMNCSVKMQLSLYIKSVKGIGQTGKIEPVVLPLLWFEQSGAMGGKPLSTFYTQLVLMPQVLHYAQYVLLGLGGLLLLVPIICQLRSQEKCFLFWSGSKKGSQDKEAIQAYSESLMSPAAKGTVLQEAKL
Xi reactivation = X-chromosome reactivation activator. 360,000 tested, 0.055% active. activation, % at 7.58 µM. XiGFP mouse fibroblasts, % GFP-positive cells imaging, 3 d; cells co-treated with 5-aza-dC sensitizer; scaled so ellipticine positive control = 100%;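 active = mean normalized replicate activation at least 10% and every replicate at or above 10%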;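 also: 0% = median of on-plate neutral control wells and 100% = ellipticine 6 µM median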
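Material: SV40-immortalized XiGFP fibroblast cells, line 68-5-11 | Buffer or medium: DMEM containing 5-aza-dC | Dosing: One concentration, pinned | Times: 3 d treatment, 15 min room-temperature fixation | Controls: Ellipticine 6 µM positive control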
Active calls of the source: *; / = no result given. Most compounds without a hit are left out; they make up all but 2% or so of the library.

SMILES	SR-BI DiI-HDL act	ARNT-TACC3 inh	NSD2 inh	sPLA2-III inh	SR-BI HDL uptake	Xi reactivation
Cc1ccc(S(=O)(=O)N2CC[C@@H]3[C@@H](CO)Nc4ccc(C#Cc5cccc(F)c5)cc4[C@@H]32)cc1	/	17	/	/	/	0
COc1ccc(OC)c(NC(=O)/C=C/c2ccccc2[N+](=O)[O-])c1	-86	-4	1	-6	86*	0
COC1=C(N)C(=O)c2nc(-c3nc(C(=O)O)c(C)c(-c4ccc(OC)c(OC)c4O)c3N)ccc2C1=O	10	65*	/	/	-10	/
C=CCOc1ccc2cccc(/C=N/NC(=O)c3cc4cc([N+](=O)[O-])ccc4s3)c2c1	-77	-9	-2	0	77*	/
COc1cccc(/C=C2\SC(=S)N(CCC(=O)NNC(=O)c3ccccc3OC)C2=O)c1	/	-4	0	7	/	0
O=c1nc(N/N=C/c2ccccn2)cn[nH]1	11	64*	8	-7	-11	0
COc1ccc(-c2nn(-c3ccccc3)cc2/C=N/Nc2ccc(S(N)(=O)=O)cc2[N+](=O)[O-])cc1OC	-79	4	-1	1	79*	1
O=C(CCCn1c(=O)oc2ccccc21)N1CCN(c2ccc(F)cc2)CC1	18	3	-1	3	7	0
O=C(COC(=O)c1ccc(F)c(S(=O)(=O)N2CCOCC2)c1)NCc1ccc(Cl)cc1	-17	2	-2	-15	17	0
CCNC(=O)Nc1ccc2c(c1)c(=O)n(C)n2CC=C(C)C	/	/	2	15	/	0
S=C(Nc1ccc2nsnc2c1)N1CCCCCC1	0	10	153*	1	0	0
Cc1c(Cl)cccc1NC(=O)Cn1c(CCC(=O)O)ccc1-c1ccccc1	-20	13	1	-36	20	0
CSc1nsc(/C=C/Nc2ccc(O)cc2C)c1C#N	-81	/	0	-20	81*	0
Oc1cccc2ccc(Nc3ccccn3)nc12	-8	64*	4	-3	8	/
O=[N+]([O-])c1cccc(-c2c(-c3ccccc3)ncc3cc(F)ccc23)c1	-21	-1	/	7	21	0
COc1ccccc1C(=O)NNC(=O)c1cc2ccccc2cc1O	/	/	-6	-2	/	0
Cc1ccc(-c2csc3nc4c5ccccc5c(NCCCN(C)C)nn4c(=O)c23)cc1	11	67*	/	-11	-11	0
Cc1c(C(=O)CN2CCSCC2)c2ccccc2n1C	9	/	/	4	-9	/
COc1ccc(CCNC(=O)C2CCCN(c3nc4ccccc4s3)C2)cc1OC (centres undefined)	-79	/	6	-4	79*	0
CCNC(=S)NNC(=O)c1cnccn1	/	/	0	0	/	/
CC(C)N(C(=S)NC1CC2CCC1C2)c1ccccc1 (centres undefined)	-6	-4	-3	2	6	0
C[C@@H](C(=O)Nc1ccc2c(c1)OCCO2)n1c(=O)[nH]c2ccccc2c1=O	-12	0	2	8	12	0
N#C/C(=C/C1=C(N2CCOCC2)C(=C/c2ccc(Cl)cc2Cl)/CC1)C(=O)Nc1ccccc1F	-74	0	1	10	74*	0
CCN(CC)c1ccc(/C=C(/C#N)c2nc3ccc(C)cc3[nH]2)c(OC(C)C)c1	-102	5	-2	-79	102*	/
Cc1c(NC(=O)COC(=O)c2cc(-c3ccc(-c4ccccc4)cc3)nc3ccccc23)c(=O)n(-c2ccccc2)n1C	-51	-5	1	-8	51	0
SMILES	SR-BI DiI-HDL act	ARNT-TACC3 inh	NSD2 inh	sPLA2-III inh	SR-BI HDL uptake	Xi reactivation
Oc1ccc(Cl)cc1-c1cc(C(F)(F)C(F)F)nc(-c2ccccc2)n1	-39	0	0	7	39	/
COc1ccc(/C=N/NC(=O)c2cccc(NC(=O)c3ccccc3Cl)c2)c(OC)c1	-77	/	-6	-1	77*	0
C/C(O)=c1/c(=O)nc2cccc3c2=c1c1ccccc1c3=O	3	46*	1	1	-3	0
COc1ccc2c3c([nH]c2c1)[C@H](CO)N(C(=O)C1CCCC1)CC31CCN(Cc2cccc(F)c2)CC1	/	/	/	/	/	0
CCOc1ccccc1N(CC(=O)Nc1c(C)n(C)n(-c2ccccc2)c1=O)S(=O)(=O)c1ccccc1	71*	/	0	6	-71	0
O=C(N/N=C/c1c(O)ccc2ccccc12)c1cccnc1	-51	59*	-2	7	51	0
CCNC(=O)c1c(NC(=O)C2COc3ccccc3O2)sc2c1CCCC2 (centres undefined)	-28	-2	-1	4	28	/
O=C(Nc1ccc(N2CCCC2)c(Cl)c1)c1ccc([N+](=O)[O-])cc1	-75	-2	4	11	75*	0
Cn1c(-c2ccccc2)cnc1N	-2	58*	-27	4	2	/
O=C(NC1=NCCS1)c1ccccc1Cl	-8	-3	-2	7	8	0
N#Cc1cccc(-c2ccc3c(c2)[C@H]2[C@H](CCN2Cc2ccncc2)[C@H](CO)N3)c1	/	14*	/	/	/	0
CN(C)c1ccc(NC(=O)CC(NCc2ccccn2)C(=O)O)cc1 (centres undefined)	11	77*	-2	15	-11	/
CC(C)NC(=O)N(C)C[C@H]1Oc2c(NC(=O)CCCCCC(=O)Nc3ccccc3N)cccc2C(=O)N([C@H](C)CO)C[C@@H]1C	/	/	/	/	/	0
COc1cc(-c2ccccc2)nc2ccccc12	1	-6	-2	-2	-1	/
Cn1nnnc1SCCNC(=O)C1CCC(=O)N(Cc2ccccc2F)C1 (centres undefined)	72*	0	0	5	-72	0
COc1cc(C=NO)nc(-c2ccccn2)c1	-4	59*	3	-8	4	0
CCCNC(=O)COC(=O)/C=C/c1cccc(F)c1	8	6	-1	-3	-8	0
c1ccc(N=NC2=NN(c3ccccc3)CS2)cc1	/	/	27	30*	/	0
CS(=O)(=O)N(CC(=O)NCCSCc1ccccc1)c1ccccc1Cl	14	-1	0	-7	-14	0
CC1(C)C(=O)OC(c2c(F)c(F)c(F)c(F)c2F)C2(CCCCC2)C1=O (centres undefined)	-77	-2	-1	-3	77*	/
CC(C)(C)c1ccc(CS(=O)(=O)CC(O)CN2CCCC2=O)cc1 (centres undefined)	25	-3	0	0	-25	0
O=C(Nc1ccc2c(c1)CCC2)c1cnn2c1NC(c1ccco1)CC2C(F)(F)F (centres undefined)	-7	30	-5	-8	7	/
